Test results from ChEMBL document CHEMBL2062469, “1-(2-Mercaptobenzenesulfonyl)-3-hydroxyguanidines--novel potent antiproliferatives, synthesis and in vitro biological activity” (2012).

Experiments:
Type in all cases: functional
[1] = system: HOP-92; test: Cytostatic activity against human HOP92 cells
Method in brief: (§1)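 NCI-60 human tumor cell line screen run by the US National Cancer Institute under the NIH Developmental Therapeutics Program protocol. A single-dose prescreen at 10 µM came first. Selected compounds then went into the 5-dose assay. Cytostatic activity is reported as GI50 (µM).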

[2] = system: A498; test: Cytostatic activity against human A498 cells; method in brief: as §1
[3] = system: M14; test: Cytostatic activity against human M14 cells; method in brief: as §1
[4] = system: MDA-MB-468; test: Cytostatic activity against human MDA-MB-468 cells; method in brief: as §1
[5] = system: A549; test: Cytostatic activity against human A549/ATCC cells; method in brief: as §1
[6] = system: HL-60(TB); test: Cytostatic activity against human HL-60(TB) cells
Method in brief: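 NCI-60 panel screen run per the NIH Developmental Therapeutics Program protocol. Agents first went through a one-dose test at 10 µM. Selected compounds were then run in a 5-dose assay, from which GI50 and TGI values were derived.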

[7] = system: MCF7; test: Cytostatic activity against human MCF7 cells; method in brief: as §1
[8] = system: NCI-H322M; test: Cytostatic activity against human NCI-H322M cells; method in brief: as §1
[9] = system: HT-29; test: Cytostatic activity against human HT-29 cells; method in brief: as §1
[10] = system: IGROV-1; test: Cytostatic activity against human IGROV1 cells; method in brief: as §1
[11] = system: CAKI-1; test: Cytostatic activity against human Caki1 cells; method in brief: as §1
[12] = system: NCI-H23; test: Cytostatic activity against human NCI-H23 cells; method in brief: as §1
[13] = system: NCI-H226; test: Cytostatic activity against human NCI-H226 cells; method in brief: as §1
[14] = system: UACC-257; test: Cytostatic activity against human UACC257 cells
Method in brief: (§2)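 Human tumour cell lines from the NCI-60 panel, tested at the US National Cancer Institute under the NIH Developmental Therapeutics Program protocol. A single-dose prescreen at 10 µM came first. Selected compounds then went to a 5-dose assay, which gave GI50 and TGI values in µM.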

[15] = system: SF-295; test: Cytostatic activity against human SF295 cells; method in brief: as §1
[16] = system: OVCAR-5; test: Cytostatic activity against human OVCAR5 cells; method in brief: as §1
[17] = system: SW-620; test: Cytostatic activity against human SW620 cells; method in brief: as §2
[18] = system: SN12C; test: Cytostatic activity against human SN12C cells; method in brief: as §1
[19] = system: DU-145; test: Cytostatic activity against human DU145 cells; method in brief: as §1
[20] = system: SF-539; test: Cytostatic activity against human SF539 cells; method in brief: as §1
[21] = system: NCI/ADR-RES; test: Cytostatic activity against human NCI-ADR-RES cells; method in brief: as §1
[22] = system: HCT-116; test: Cytostatic activity against human HCT116 cells; method in brief: as §1
[23] = system: OVCAR-3; test: Cytostatic activity against human OVCAR3 cells; method in brief: as §1
[24] = system: SF-268; test: Cytostatic activity against human SF268 cells; method in brief: as §1
[25] = Cytostatic activity against human […] cells; method in brief: as §1
[26] = system: MDA-MB-231; test: Cytostatic activity against human MDA-MB-231/ATCC cells; method in brief: as §1
[27] = system: SK-MEL-5; test: Cytostatic activity against human SK-MEL-5 cells; method in brief: as §1
[28] = system: HCT-15; test: Cytostatic activity against human HCT15 cells; method in brief: as §1
[29] = system: OVCAR-8; test: Cytostatic activity against human OVCAR8 cells; method in brief: as §1
[30] = system: RXF 393; test: Cytostatic activity against human RXF393 cells; method in brief: as §1
[31] = system: U-251; test: Cytostatic activity against human U251 cells; method in brief: as §2
[32] = system: K562; test: Cytostatic activity against human K562 cells; method in brief: as §1
[33] = system: HCC 2998; test: Cytostatic activity against human HCC2998 cells; method in brief: as §1
[34] = system: SNB-75; test: Cytostatic activity against human SNB75 cells; method in brief: as §2
[35] = system: KM12; test: Cytostatic activity against human KM12 cells; method in brief: as §1
[36] = system: UO-31; test: Cytostatic activity against human UO31 cells; method in brief: as §2
[37] = system: SK-MEL-2; test: Cytostatic activity against human SK-MEL-2 cells; method in brief: as §1
[38] = system: NCI-H460; test: Cytostatic activity against human NCI-H460 cells; method in brief: as §1
[39] = system: SR; test: Cytostatic activity against human SR cells; method in brief: as §2
[40] = system: SNB-19; test: Cytostatic activity against human SNB19 cells; method in brief: as §1
[41] = system: TK-10; test: Cytostatic activity against human TK10 cells; method in brief: as §2
[42] = system: EKVX; test: Cytostatic activity against human EKVX cells; method in brief: as §1
[43] = system: LOX IMVI; test: Cytostatic activity against human LOXIMVI cells; method in brief: as §1
[44] = system: MOLT-4; test: Cytostatic activity against human MOLT4 cells; method in brief: as §1
[45] = system: NCI-H522; test: Cytostatic activity against human NCI-H522 cells; method in brief: as §1
[46] = system: OVCAR-4; test: Cytostatic activity against human OVCAR4 cells; method in brief: as §1
[47] = system: HOP-62; test: Cytostatic activity against human HOP62 cells; method in brief: as §1
[48] = system: MDA-MB-435; test: Cytostatic activity against human MDA-MB-435 cells; method in brief: as §1
[49] = system: Hs-578T; test: Cytostatic activity against human Hs 578T cells; method in brief: as §1
[50] = system: CCRF-CEM; test: Cytostatic activity against human CCRF-CEM cells; method in brief: as §1
[51] = system: Malme-3M; test: Cytostatic activity against human MALME-3M cells; method in brief: as §1
[52] = system: T47D; test: Cytostatic activity against human T47D cells; method in brief: as §2
[53] = system: ACHN; test: Cytostatic activity against human ACHN cells; method in brief: as §1
[54] = system: UACC-62; test: Cytostatic activity against human UACC62 cells; method in brief: as §2
[55] = system: SK-MEL-28; test: Cytostatic activity against human SK-MEL-28 cells; method in brief: as §1
[56] = system: PC-3; test: Cytostatic activity against human PC3 cells; method in brief: as §1
[57] = system: COLO 205; test: Cytostatic activity against human COLO205 cells; method in brief: as §1

SMILES: N=C(NO)NS(=O)(=O)c1cc(-c2nnc(-c3ccc(Cl)cc3)s2)c(Cl)cc1SCc1ccccc1
- GI50 [1]: 2760 nM
- TGI [1]: 7420 nM
- GI50 [2]: 1750 nM
- TGI [2]: 5550 nM
- GI50 [3]: 1680 nM
- TGI [3]: 3200 nM
- GI50 [4]: 1520 nM
- TGI [4]: 2850 nM
- GI50 [5]: 2250 nM
- TGI [5]: 5640 nM
- GI50 [6]: 1780 nM
- TGI [6]: 4530 nM
- GI50 [7]: 1570 nM
- TGI [7]: 3030 nM
- GI50 [8]: 1930 nM
- TGI [8]: 3990 nM
- GI50 [9]: 1670 nM
- TGI [9]: 3130 nM
- GI50 [10]: 2570 nM
- TGI [10]: 5380 nM
- GI50 [11]: 2270 nM
- TGI [11]: 4670 nM
- GI50 [12]: 1700 nM
- TGI [12]: 3730 nM
- GI50 [13]: 2070 nM
- TGI [13]: 4050 nM
- GI50 [14]: 2100 nM
- TGI [14]: 4050 nM
- GI50 [15]: 2210 nM
- TGI [15]: 4650 nM
- GI50 [16]: 1600 nM
- TGI [16]: 3020 nM
- GI50 [17]: 1470 nM
- TGI [17]: 3070 nM
- GI50 [18]: 1670 nM
- TGI [18]: 3200 nM
- GI50 [19]: 1730 nM
- TGI [19]: 3100 nM
- GI50 [20]: 1970 nM
- TGI [20]: 3900 nM
- GI50 [21]: 7390 nM
- GI50 [22]: 1560 nM
- TGI [22]: 3110 nM
- GI50 [23]: 1670 nM
- TGI [23]: 3120 nM
- GI50 [24]: 1900 nM
- TGI [24]: 4210 nM
- GI50 [25]: 1740 nM
- TGI [25]: 4340 nM
- GI50 [26]: 2070 nM
- TGI [26]: 4790 nM
- GI50 [27]: 1580 nM
- TGI [27]: 3050 nM
- GI50 [28]: 1570 nM
- TGI [28]: 3170 nM
- GI50 [29]: 2030 nM
- TGI [29]: 4300 nM
- GI50 [30]: 1660 nM
- TGI [30]: 3040 nM
- GI50 [31]: 1540 nM
- TGI [31]: 3090 nM
- GI50 [32]: 2230 nM
- TGI [32]: 6310 nM
- GI50 [33]: 1810 nM
- TGI [33]: 3420 nM
- GI50 [34]: 1490 nM
- TGI [34]: 3180 nM
- GI50 [35]: 1750 nM
- TGI [35]: 3330 nM
- GI50 [36]: 1990 nM
- TGI [36]: 4680 nM
- GI50 [37]: 1750 nM
- TGI [37]: 3500 nM
- GI50 [38]: 1730 nM
- TGI [38]: 3490 nM
- GI50 [39]: 1450 nM
- TGI [39]: 4200 nM
- GI50 [40]: 1740 nM
- TGI [40]: 3420 nM
- GI50 [41]: 1870 nM
- TGI [41]: 3430 nM
- GI50 [42]: 1990 nM
- TGI [42]: 4120 nM
- GI50 [43]: 1680 nM
- TGI [43]: 3470 nM
- GI50 [44]: 1250 nM
- TGI [44]: 3570 nM
- GI50 [45]: 1670 nM
- TGI [45]: 3410 nM
- GI50 [46]: 1650 nM
- TGI [46]: 4010 nM
- GI50 [47]: 2050 nM
- TGI [47]: 3980 nM
- GI50 [48]: 2110 nM
- TGI [48]: 4170 nM
- GI50 [49]: 2510 nM
- TGI [49]: 7260 nM
- GI50 [50]: 840 nM
- TGI [50]: 3830 nM
- GI50 [51]: 1960 nM
- TGI [51]: 4030 nM
- GI50 [52]: 2070 nM
- TGI [52]: 4810 nM
- GI50 [53]: 1710 nM
- TGI [53]: 3150 nM
- GI50 [54]: 2020 nM
- TGI [54]: 3760 nM
- GI50 [55]: 1910 nM
- TGI [55]: 3470 nM
- GI50 [56]: 1740 nM
- TGI [56]: 3270 nM
- GI50 [57]: 1890 nM
- TGI [57]: 3740 nM
